# Test results as given in article PMC2115978 (The Journal of Cell Biology, 1990).
# Read-outs that look alike come from different tables or passages of the source.
# T1: prolactin receptor (Rattus norvegicus, UniProt P05710)
# T1 sequence (P05710 20-310 isoform P05710-3 limits assumed): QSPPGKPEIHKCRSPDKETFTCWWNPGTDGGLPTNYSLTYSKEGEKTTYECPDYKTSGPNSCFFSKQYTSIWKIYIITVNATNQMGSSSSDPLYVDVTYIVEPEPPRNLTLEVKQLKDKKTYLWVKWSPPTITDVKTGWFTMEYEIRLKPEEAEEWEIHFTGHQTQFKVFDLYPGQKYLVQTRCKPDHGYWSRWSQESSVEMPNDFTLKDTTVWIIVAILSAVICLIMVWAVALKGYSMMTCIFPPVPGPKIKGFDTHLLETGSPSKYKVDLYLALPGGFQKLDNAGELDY
# B1: 125I-prolactin: ovine prolactin (30.5 IU/mg) radioiodinated by chloramine T method (protein, UniProt P01240 31-229, looked up)
# Prolactin: TPVCPNGPGNCQVSLRDLFDRAVMVSHYIHNLSSEMFNEFDKRYAQGKGFITMALNSCHTSSLPTPEDKEQAQQTHHEVLMSLILGLLRSWNDPLYHLVTEVRGMKGVPDAILSRAIEIEEENKRLLEGMEMIFGQVIPGAKETEPYPVWSGLPSLQTKDEDARHSAFYNLLHCLRRDSSKIDTYLKLLNCRIIYNNNC
# modifications: 125I radiolabel
# What was measured:
# [1] = tested on: endosomal protease(s) of rat liver endosomes (GE fraction); type: in vitro ADME; conditions: mean ± SD, n = 3; for degradation within isolated endosomes by acid precipitation: cell-free system, 37C, up to 60 min, 10% TCA
# [2] = tested on: endosomal protease(s) of rat liver endosomes (GE fraction); experiment: Sephadex G-50 chromatography of radioactivity acid-extracted from endosomes; type: in vitro ADME
# [3] = tested on: EGF receptor; conditions: freshly prepared endosomes; ref 49a; cited from earlier work
# [4] = Internalization of injected 125I-insulin into GE fraction of liver; type: in vivo, rat; conditions: 5 min after portal vein injection, 100 ng/100 g bw; mean ± SD, n = 9
# [5] = molecular target: insulin receptor (Rattus norvegicus, UniProt P15127); experiment: PEG precipitation of insulin-receptor complexes in endosomes; type: binding; conditions: for effect on insulin dissociation from receptor: 15 min, presence or absence of ATP, PCMB 1 mM
# [6] = cited from earlier work
# [7] = tested on: endosomal insulin degrading activity (GE fraction); type: biochemical, rat; conditions: for effect on endosomal 125I-insulin degradation (in words): concentrations as in Tables I and II
# [8] = tested on: GE fraction proton translocase activity; experiment: Cell-free ATP-dependent acidification assay; type: biochemical, rat; conditions: 1 µM added at end of incubation; acridine orange absorbance 492/540 nm
# Procedure, shortened: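 Pelleted at 16,000 g for 1 h, Dounce-resuspended, equilibrated 3-6 h at 4°C. Acridine orange 6 µM, ATP 0.4 mM (final); initial quench rates recorded. Test compound 1 µM added after incubation.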
# [9] = tested on: macrophage endosomes; conditions: identical cell-free system; cited from earlier work
# [10] = molecular target: T1, prolactin receptor; experiment: Prolactin dissociation from its receptor in endosomes; type: binding
# [11] = Table I, 1 mM, acid solubility at 30 min, mean ± SD of 3 experiments
# [12] = Table II, nucleotide 10 mM (in place of ATP), 0-30 min, mean ± SD, n = 3
# [13] = Table II, 2 mM, 0-30 min, mean ± SD, n = 3
# [14] = Table II, 10 µM, 0-30 min, mean ± SD, n = 3
# [15] = Table II, 1 mM, 0-30 min, mean ± SD, n = 3
# [16] = Table II, 50 µM, 0-30 min, mean ± SD, n = 3
# Sequence of insulin receptor (P15127 27-759 limits assumed): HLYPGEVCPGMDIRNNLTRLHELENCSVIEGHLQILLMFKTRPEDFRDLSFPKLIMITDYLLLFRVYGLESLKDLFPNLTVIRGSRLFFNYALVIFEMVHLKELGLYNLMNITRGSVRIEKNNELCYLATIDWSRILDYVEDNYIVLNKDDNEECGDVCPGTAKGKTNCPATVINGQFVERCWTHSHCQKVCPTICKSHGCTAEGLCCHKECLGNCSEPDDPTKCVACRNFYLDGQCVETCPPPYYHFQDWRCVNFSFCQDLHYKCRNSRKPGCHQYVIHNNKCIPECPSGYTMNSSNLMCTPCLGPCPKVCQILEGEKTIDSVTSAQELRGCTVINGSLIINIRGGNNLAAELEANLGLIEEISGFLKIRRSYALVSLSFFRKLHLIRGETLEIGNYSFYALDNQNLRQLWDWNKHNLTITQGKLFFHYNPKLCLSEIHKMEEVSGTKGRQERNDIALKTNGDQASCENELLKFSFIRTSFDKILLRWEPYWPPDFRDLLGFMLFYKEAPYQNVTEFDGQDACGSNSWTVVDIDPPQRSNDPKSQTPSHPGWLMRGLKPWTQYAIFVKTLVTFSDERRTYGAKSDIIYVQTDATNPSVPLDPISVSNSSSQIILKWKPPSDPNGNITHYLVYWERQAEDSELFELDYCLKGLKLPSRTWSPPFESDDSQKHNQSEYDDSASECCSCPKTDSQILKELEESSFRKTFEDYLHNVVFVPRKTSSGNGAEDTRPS
# Sequence of insulin receptor (P15127 764-1383 partner limits assumed): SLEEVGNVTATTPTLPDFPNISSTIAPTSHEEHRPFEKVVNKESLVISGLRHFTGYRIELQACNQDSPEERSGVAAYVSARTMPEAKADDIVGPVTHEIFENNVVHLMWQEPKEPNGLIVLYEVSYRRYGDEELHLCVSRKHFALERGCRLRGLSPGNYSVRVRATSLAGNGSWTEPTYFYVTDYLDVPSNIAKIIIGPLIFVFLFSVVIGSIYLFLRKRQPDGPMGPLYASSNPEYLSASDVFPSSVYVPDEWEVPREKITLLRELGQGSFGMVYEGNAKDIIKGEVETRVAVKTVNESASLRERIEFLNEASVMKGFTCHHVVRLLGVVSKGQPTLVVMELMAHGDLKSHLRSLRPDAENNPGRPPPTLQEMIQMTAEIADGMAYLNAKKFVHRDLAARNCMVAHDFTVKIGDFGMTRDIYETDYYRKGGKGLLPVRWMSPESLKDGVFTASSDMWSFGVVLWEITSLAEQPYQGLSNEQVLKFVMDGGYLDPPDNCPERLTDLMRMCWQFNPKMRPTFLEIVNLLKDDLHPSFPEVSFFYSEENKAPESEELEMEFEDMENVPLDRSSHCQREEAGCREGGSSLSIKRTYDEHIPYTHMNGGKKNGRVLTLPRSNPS
molecule,measurement,setting,value
125I-EGF: mouse epidermal growth factor (Collaborative Research) radioiodinated by chloramine T method,degradation within isolated endosomes by acid precipitation,[1],not detectable
same,degradation within isolated endosomes by Sephadex G-50 chromatography,[2]; 0 vs 15 min incubation in cell-free system,not detectable
same,ligand dissociated from receptor,[3],43%
"125I-insulin: Porcine insulin (26.8 IU/mg, Eli Lilly) radioiodinated by the chloramine T method",125I-insulin degraded (percentage of control),"[1]; Table II, no nucleotide added (minus ATP), 0-30 min",35.4%
same,enrichment in GE fraction compared to parent homogenate,[4],40 + 4 fold
same,increase in size of peak eluting at position of radioiodotyrosine (peak III),"[2]; after 15 min incubation, rats given 2 µg 125I-insulin/100 g bw",threefold increase
same,intact 125I-insulin (acid precipitable) retained in freshly prepared endosomes,[5]; 0 min,82%
same,degradation of insulin,[5]; 15 min incubation +ATP,5.8 ng.mg cell fraction protein-1
same,dissociation of insulin from receptor,[5]; 15 min incubation +ATP,1.7 ng insulin.mg cell fraction pr
same,loss and degradation of free insulin,[5]; 15 min incubation minus ATP,2.1 ng.mg cell fraction protein-1
same,loss of receptor-bound insulin,[5]; 15 min incubation minus ATP,no loss
same,internalized ligand dissociated from receptor,[5]; freshly prepared endosomes,59%
same,proportion of intact insulin that was receptor-bound (PEG precipitable),"[5]; freshly prepared endosomes, 0 min",41%
same,t1/2 of in vivo insulin clearance,[6],6 min
"c1cnc2c(c1)ccc1cccnc12 [1,10-Phenanthroline, 1,10-phenanthroline]",effect on insulin dissociation from receptor,[5],inhibited
same,inhibition of 125I-insulin degradation,"[7]; 1 mM, 30 min",91%
same,125I-insulin degraded (percentage of control),[7]; [11],8.8%
same,effect on endosomal 125I-insulin degradation (in words),[7]; 30 min,Significant inhibition
Nc1ncnc2c1ncn2[C@@H]1O[C@H](COP(=O)(O)OP(=O)(O)O)[C@@H](O)[C@H]1O [ADP],125I-insulin degraded (percentage of control),[7]; [12],40.0%
Nc1ncnc2c1ncn2[C@@H]1O[C@H](COP(=O)(O)OP(=O)(O)NP(=O)(O)O)[C@@H](O)[C@H]1O [AMP- PNP],125I-insulin degraded (percentage of control),[7]; [12],24.5%
Nc1ncnc2c1ncn2[C@@H]1O[C@H](COP(=O)(O)OP(=O)(O)OP(=O)(O)O)[C@@H](O)[C@H]1O [ATP],125I-insulin degraded (percentage of control),[7]; [12],100%
N=C(N)NC(=O)c1nc(Cl)c(N)nc1N [Amiloride],125I-insulin degraded (percentage of control),[7]; [13],96.6%
same,effect on endosomal 125I-insulin degradation (in words),[7]; 30 min,little effect
"CCN(CC)CCCC(C)Nc1ccnc2cc(Cl)ccc12 (centres unmarked) [Chioroquine, chloroquine]",inhibition of 125I-insulin degradation,"[7]; 2 mM, 30 min",~ 80%
same,125I-insulin degraded (percentage of control),[7]; [13],16.3%
same,effect on endosomal 125I-insulin degradation (in words),[7]; 30 min,inhibited markedly
"C(=NC1CCCCC1)=NC1CCCCC1 [DCCD, dicyclohexylcarbodiimide]",125I-insulin degraded (percentage of control),[7]; [14],50.4%
same,125I-insulin degraded (percentage of control),[7]; [15],38.7%
same,effect on endosomal 125I-insulin degradation (in words),[7]; 30 min,significant inhi- bition
O=C(O)CN(CCN(CC(=O)O)CC(=O)O)CC(=O)O [EDTA],effect on endosomal 125I-insulin degradation (in words),[7]; 30 min,no significant effect
Nc1nc2c(ncn2[C@@H]2O[C@H](COP(=O)(O)OP(=O)(O)OP(=O)(O)O)[C@@H](O)[C@H]2O)c(=O)[nH]1 [GTP],125I-insulin degraded (percentage of control),[7]; [12],52.8%
CC[C@@]1([C@@H]2O[C@@H]([C@H]3O[C@@](O)(CO)[C@H](C)C[C@@H]3C)C[C@@H]2C)CC[C@H]([C@]2(C)CC[C@]3(C[C@H](O)[C@@H](C)[C@@H]([C@@H](C)[C@@H](OC)[C@H](C)C(=O)O)O3)O2)O1 [Monensin],inhibition of 125I-insulin degradation,"[7]; 50 µM, 30 min",~ 80%
same,125I-insulin degraded (percentage of control),[7]; [16],20.6%
same,effect on endosomal 125I-insulin degradation (in words),[7]; 30 min,inhibited markedly
"CCN1C(=O)C=CC1=O [NEM, N-ethylmaleimide]",125I-insulin degraded (percentage of control),[7]; [14],23.6%
same,125I-insulin degraded (percentage of control),[7]; [15],26.8%
same,effect on endosomal 125I-insulin degradation (in words),[7]; 30 min,significant inhi- bition
same,effect on endosomal 125I-insulin degradation (in words),"[7]; 30 min, listed as N-ethylmaleimide (NEM)",inhibited markedly
CO[C@@H]1C[C@@H](C[C@H]2CC[C@H](C)[C@H]([C@@H](C)C(=O)O)O2)O[C@]2(O[C@](C)([C@H]3CC[C@@](C)([C@@H]4O[C@@H]([C@H]5O[C@@](O)(CO)[C@H](C)C[C@@H]5C)C[C@@H]4C)O3)C[C@H]2C)[C@@H]1C [Nigericin],inhibition of 125I-insulin degradation,"[7]; 50 µM, 30 min",~ 80%
same,125I-insulin degraded (percentage of control),[7]; [16],17.4%
same,effect on endosomal 125I-insulin degradation (in words),[7]; 30 min,inhibited markedly
same,effect on ATP-generated pH gradients of GE fraction,[8],dissipated rapidly
CC[C@H]1/C=C/C=C/C[C@@H](C)[C@H](O)[C@@](C)(O)C(=O)[C@@H](C)[C@H](O)[C@@H](C)C(=O)[C@@H](C)[C@H](O)[C@@H](C)/C=C/C(=O)O[C@@H]2[C@H](C)[C@H](CC1)O[C@]1(CC[C@H](C)[C@H](C[C@@H](C)O)O1)[C@H]2C [Oligomycin],125I-insulin degraded (percentage of control),"[7]; Table II, 5 µg/ml, 0-30 min, mean ± SD, n = 3",90.2%
same,effect on endosomal 125I-insulin degradation (in words),[7]; 30 min,little effect
"O=C(O)c1cc[c]([Hg][Cl])cc1 [PCMB, p-chloromercuribenzoic acid]",effect on insulin dissociation from receptor,[5],inhibited
same,inhibition of 125I-insulin degradation,"[7]; 1 mM, 30 min",100%
same,125I-insulin degraded (percentage of control),[7]; [11],0%
same,effect on endosomal 125I-insulin degradation (in words),[7]; 30 min,Significant inhibition
O=S(=O)(F)Cc1ccccc1 [PMSF],effect on degradation of mannose-BSA in macrophage endosomes,[9],inhibition of degradation
same,125I-insulin degraded (percentage of control),[7]; [11],89.2%
same,effect on endosomal 125I-insulin degradation (in words),[7]; 30 min,no significant effect
[O]=[V]([O-])([O-])[O-] [Vanadate],125I-insulin degraded (percentage of control),"[7]; Table II, 100 µM, 0-30 min, mean ± SD, n = 3",99.9%
same,effect on endosomal 125I-insulin degradation (in words),[7]; 30 min,little effect
Antipain,effect on degradation of mannose-BSA in macrophage endosomes,[9],inhibition of degradation
same,effect on endosomal 125I-insulin degradation (in words),[7]; 30 min,no significant effect
Aprotinin,effect on endosomal 125I-insulin degradation (in words),[7]; 30 min,no significant effect
Bacitracin,inhibition of 125I-insulin degradation,"[7]; 5 mg/ml, 30 min",40%
same,effect on endosomal 125I-insulin degradation (in words),[7]; 30 min,Significant inhibition
Leupeptin,effect on degradation of mannose-BSA in macrophage endosomes,[9],inhibition of degradation
same,effect on endosomal 125I-insulin degradation (in words),[7]; 30 min,no significant effect
Pepstatin,effect on degradation of mannose-BSA in macrophage endosomes,[9],inhibition of degradation
same,effect on endosomal 125I-insulin degradation (in words),[7]; 30 min,no significant effect
Triton X-100,125I-insulin degraded (percentage of control),"[7]; Table I, detergent 0.1%, 30 min, mean ± SD of 3 experiments",22.9%
same,effect on endosomal 125I-insulin degradation (in words),[7]; 30 min,Significant inhibition
Valinomycin,inhibition of 125I-insulin degradation,"[7]; 50 µM, 30 min",17%
B1,internalized ligand dissociated from receptor,[10]; after 15 min incubation in cell-free system,50%
same,internalized ligand dissociated from receptor,[10]; before incubation (freshly isolated endosomes),60%
same,degradation within isolated endosomes by acid precipitation,[1],No degradation
